According to ChEMBL document CHEMBL4330087, “Synthesis, antimicrobial activity, attenuation of aminoglycoside resistance in MRSA, and ribosomal A-site binding of pyrene-neomycin conjugates” (Eur J Med Chem, 2019):
Values after ≈ are worked out from the molar mass of the structure shown. Active and inactive are the calls of the source. The rule behind the calls is not given here.

Assays:
Pseudomonas aeruginosa = assay: Antibacterial activity against NEO-resistant Pseudomonas aeruginosa 27853 at 6.25 uM after 15 to 20 hrs by CLSI protocol based microdilution assay relative to control; type: functional
Method in brief: (§1)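 Exponential-phase cultures were exposed to 6.25 μM compound in duplicate with neomycin as reference, at 37 °C in a humidified incubator for 15-20 h. Broth and culture controls received sterile water with 1% DMSO. Percent growth inhibition was calculated against the growth and background controls.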

Staphylococcus aureus [1] = assay: Antibacterial activity against methicillin-resistant Staphylococcus aureus SU-5 at 6.25 uM after 15 to 20 hrs by CLSI protocol based microdilution assay relative to control; type: functional; method in brief: as §1
Enterococcus faecium = assay: Antibacterial activity against NEO-intermediate sensitive Enterococcus faecium BM4105-RF at 6.25 uM after 15 to 20 hrs by CLSI protocol based microdilution assay relative to control; type: functional
Method in brief: (§2)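 Single-concentration screen at 6.25 μM against exponential-phase cultures, in duplicate, with NEO as reference. Enterococcus was grown in BHI broth, M. smegmatis in TS broth with 0.05% Tween 80, and all other strains in TS broth. The 1% DMSO water vehicle was added to broth (background) and culture (growth control). Incubation was 37 °C, humidified, 15-20 h. Result is percent growth inhibition.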

Ribosomal RNA A-site [2] = assay: Displacement of F-NEO from human mitochondrial rRNA-A site after 10 to 20 mins by fluorescence assay; type: nucleic-acid assay
Method in brief: (§3)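 A 100 nM F-NEO:A-site RNA complex in 10 mM HEPES, 50 mM NaCl, 0.04 mM EDTA, pH 7.0 was titrated with 2-fold dilutions of ligand from 20 to 0.009 μM, or from 60 or 40 μM for weaker ligands. Incubated 10-20 min at room temperature, fluorescence read at ex 485/em 525 nm. IC50 from dose-response curve fit.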

[3] = Inhibition of APH(2\")-1a (unknown origin)
[4] = Displacement of F-NEO from human mitochondrial rRNA-A site C1410U mutant after 10 to 20 mins by fluorescence assay; method in brief: as §3
Streptococcus pyogenes = assay: Antibacterial activity against NEO-resistant Streptococcus pyogenes C203 at 6.25 uM after 15 to 20 hrs by CLSI protocol based microdilution assay relative to control; type: functional; method in brief: as §1
Staphylococcus aureus [5] = assay: Antibacterial activity against methicillin-resistant Staphylococcus aureus M0602 at 6.25 uM after 15 to 20 hrs by CLSI protocol based microdilution assay relative to control; type: functional; method in brief: as §1
[6] = test system: Mycolicibacterium smegmatis; assay: Antibacterial activity against NEO-sensitive Mycobacterium smegmatis at 6.25 uM after 15 to 20 hrs by CLSI protocol based microdilution assay relative to control; type: functional; method in brief: as §2
Homo sapiens [7] = organism: Homo sapiens; assay: Displacement of F-NEO from human mitochondrial rRNA-A site A1490G mutant after 10 to 20 mins by fluorescence assay relative to NEO
Method in brief: (§4)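 100 nM F-NEO:A-site complex in 10 mM HEPES, 50 mM NaCl, 0.04 mM EDTA, pH 7.0, mixed with ligand and incubated 10-20 min at room temperature. Fluorescence read at ex 485/em 525 nm, in duplicate. Percent binding was computed from the intensities of ligand-treated complex, complex without ligand, and complex with neomycin.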

Enterococcus faecalis = assay: Antibacterial activity against NEO-intermediate sensitive Enterococcus faecalis ATCC 29212 at 6.25 uM after 15 to 20 hrs by CLSI protocol based microdilution assay relative to control; type: functional; method in brief: as §2
Staphylococcus aureus [8] = assay: Antibacterial activity against NEO-sensitive Staphylococcus aureus 25923 at 6.25 uM after 15 to 20 hrs by CLSI protocol based microdilution assay relative to control; type: functional; method in brief: as §2
Homo sapiens [9] = organism: Homo sapiens; assay: Displacement of F-NEO from human mitochondrial rRNA-A site C1410U mutant after 10 to 20 mins by fluorescence assay relative to NEO; set-up: concentration or dose not given beside the values; method in brief: as §4
Klebsiella oxytoca = assay: Antibacterial activity against NEO-sensitive Klebsiella oxytoca HM-625 at 6.25 uM after 15 to 20 hrs by CLSI protocol based microdilution assay relative to control; type: functional; method in brief: as §2
Escherichia coli [10] = assay: Antibacterial activity against NEO-sensitive Escherichia coli harboring TolC mutant at 6.25 uM after 15 to 20 hrs by CLSI protocol based microdilution assay relative to control; type: functional; method in brief: as §1
[11] = test system: Staphylococcus epidermidis; assay: Antibacterial activity against NEO-sensitive Staphylococcus epidermidis 12384 at 6.25 uM after 15 to 20 hrs by CLSI protocol based microdilution assay relative to control; type: functional; method in brief: as §2
Ribosomal RNA A-site [12] = assay: Displacement of F-NEO from Escherichia coli rRNA-A site after 10 to 20 mins by fluorescence assay; type: nucleic-acid assay; method in brief: as §3
Staphylococcus aureus [13] = assay: Antibacterial activity against methicillin-resistant Staphylococcus aureus 33591 at 6.25 uM after 15 to 20 hrs by CLSI protocol based microdilution assay relative to control; type: functional; method in brief: as §1
Staphylococcus aureus [14] = assay: Antibacterial activity against NEO-sensitive Staphylococcus aureus NRS77 after 15 to 20 hrs by CLSI protocol based microdilution assay; type: functional
Method in brief: (§5)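 CLSI broth microdilution MIC in triplicate on exponential-phase cells, ~3×10^5 cells per mL in cation-adjusted Mueller-Hinton broth. Compound was added from 10× stocks in 10% DMSO as serial 2-fold dilutions, final 50 to 0.78 μM. Plates were incubated at 37 °C, humidified, 15-20 h. Growth was read as absorbance at 595 nm, and percent inhibition was averaged over triplicates.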

Ribosomal RNA A-site [15] = assay: Displacement of F-NEO from human mitochondrial rRNA-A site after 10 to 20 mins by fluorescence assay relative to NEO; type: nucleic-acid assay; set-up: concentration or dose not given beside the values; method in brief: as §4
[16] = Inhibition of AAC(3)-4 (unknown origin)
Staphylococcus aureus [17] = assay: Antibacterial activity against NEO-sensitive Staphylococcus aureus harboring NorA mutant at 6.25 uM after 15 to 20 hrs by CLSI protocol based microdilution assay relative to control; type: functional; method in brief: as §1
[18] = Inhibition of APH(3')-1a (unknown origin)
[19] = Inhibition of AAC(6')-1e (unknown origin)
Ribosomal RNA A-site [20] = assay: Displacement of F-NEO from human cytosolic rRNA-A site after 10 to 20 mins by fluorescence assay relative to NEO; type: nucleic-acid assay; set-up: concentration or dose not given beside the values; method in brief: as §4
Klebsiella pneumoniae = assay: Antibacterial activity against Klebsiella pneumoniae NR-151410 at 6.25 uM after 15 to 20 hrs by CLSI protocol based microdilution assay relative to control; type: functional; method in brief: as §2
Staphylococcus aureus [21] = assay: Antibacterial activity against NEO-sensitive Staphylococcus aureus C2 after 15 to 20 hrs by CLSI protocol based microdilution assay; type: functional; method in brief: as §5
[22] = Inhibition of AAC(2')-1c (unknown origin)
[23] = Inhibition of Eis (unknown origin)
Bacillus anthracis = assay: Antibacterial activity against NEO-sensitive Bacillus anthracis BA852 at 6.25 uM after 15 to 20 hrs by CLSI protocol based microdilution assay relative to control; type: functional; method in brief: as §1
Acinetobacter baumannii = assay: Antibacterial activity against NEO-sensitive Acinetobacter baumannii ATCC 19606 at 6.25 uM after 15 to 20 hrs by CLSI protocol based microdilution assay relative to control; type: functional, ATCC 19606 = CIP 70.34 = JCM 6841; method in brief: as §2
Escherichia coli [24] = assay: Antibacterial activity against NEO-sensitive Escherichia coli ATCC 25922 at 6.25 uM after 15 to 20 hrs by CLSI protocol based microdilution assay relative to control; type: functional; method in brief: as §2
[25] = Antibacterial activity against NEO-sensitive Enterobacter cloacae 13047 at 6.25 uM after 15 to 20 hrs by CLSI protocol based microdilution assay relative to control; type: functional, Enterobacter cloacae subsp. cloacae, ATCC 13047; method in brief: as §2
Ribosomal RNA A-site [26] = assay: Displacement of F-NEO from human cytosolic rRNA-A site after 10 to 20 mins by fluorescence assay; type: nucleic-acid assay; method in brief: as §3
Listeria monocytogenes = assay: Antibacterial activity against NEO-sensitive Listeria monocytogenes ATCC 19115 at 6.25 uM after 15 to 20 hrs by CLSI protocol based microdilution assay relative to control; type: functional; method in brief: as §2
Staphylococcus aureus [27] = assay: Antibacterial activity against NEO-sensitive Staphylococcus aureus 6538 after 15 to 20 hrs by CLSI protocol based microdilution assay; type: functional; method in brief: as §5
Escherichia coli [28] = assay: Antibacterial activity against multidrug-resistant Escherichia coli H4H at 6.25 uM after 15 to 20 hrs by CLSI protocol based microdilution assay relative to control; type: functional; method in brief: as §1
Ribosomal RNA A-site [29] = assay: Displacement of F-NEO from Escherichia coli rRNA-A site after 10 to 20 mins by fluorescence assay relative to NEO; type: nucleic-acid assay; set-up: concentration or dose not given beside the values; method in brief: as §4
Staphylococcus aureus [30] = assay: Antibacterial activity against NEO-sensitive Staphylococcus aureus C1 after 15 to 20 hrs by CLSI protocol based microdilution assay; type: functional; method in brief: as §5
Staphylococcus aureus [31] = assay: Antibacterial activity against methicillin-resistant Staphylococcus aureus A960649 at 6.25 uM after 15 to 20 hrs by CLSI protocol based microdilution assay relative to control; type: functional; method in brief: as §1

NC[C@@H]1O[C@H](O[C@H]2[C@@H](O)[C@H](O[C@@H]3[C@@H](O)[C@H](N)C[C@H](N)[C@H]3O[C@H]3O[C@H](CN)[C@@H](O)[C@H](O)[C@H]3N)O[C@@H]2CNC(=O)CCc2ccc3ccc4cccc5ccc2c3c45)[C@H](N)[C@@H](O)[C@@H]1O
Activity (Pseudomonas aeruginosa): 14%
Activity (Staphylococcus aureus [1]): inactive
Activity (Enterococcus faecium): 0%
IC50 (Ribosomal RNA A-site [2]): 373 nM
inhibition [3]: Active
IC50 [4]: 332 nM
Activity (Streptococcus pyogenes): inactive
Activity (Staphylococcus aureus [5]): inactive
Activity [6]: 35%
inhibition (Homo sapiens [7]): 22%
Activity (Enterococcus faecalis): 6%
Activity (Staphylococcus aureus [8]): 15%
inhibition (Homo sapiens [9]): 65%
Activity (Klebsiella oxytoca): 5%
Activity (Escherichia coli [10]): inactive
Activity [11]: 10%
IC50 (Ribosomal RNA A-site [12]): 310 nM
Activity (Staphylococcus aureus [13]): 14%
MIC (Staphylococcus aureus [14]): > 25 µM
inhibition (Ribosomal RNA A-site [15]): 47%
inhibition [16]: Active
Activity (Staphylococcus aureus [17]): inactive
inhibition [18]: Active
inhibition [19]: Active
inhibition (Ribosomal RNA A-site [20]): 39%
Activity (Klebsiella pneumoniae): 13%
MIC (Staphylococcus aureus [21]): 25 µM (≈ 21.7 µg/mL)
inhibition [22]: Active
inhibition [23]: Active
Activity (Bacillus anthracis): inactive
Activity (Acinetobacter baumannii): 10%
Activity (Escherichia coli [24]): 0%
Activity [25]: 0%
IC50 (Ribosomal RNA A-site [26]): 447 nM
Activity (Listeria monocytogenes): inactive
MIC (Staphylococcus aureus [27]): 12.5 µM (≈ 10.9 µg/mL)
Activity (Escherichia coli [28]): inactive
inhibition (Ribosomal RNA A-site [29]): 33%
MIC (Staphylococcus aureus [30]): 25 µM (≈ 21.7 µg/mL)
Activity (Staphylococcus aureus [31]): 16%
